Measured values from ChEMBL document CHEMBL1671627, “Increasing trends in antimicrobial resistance among clinically important anaerobes and Bacteroides fragilis isolates causing nosocomial infections: emerging resistance to carbapenems” (2008).
Values after ≈ are worked out from the molar mass of the structure shown.

Legend:
[1] = system: Fusobacterium necrophorum; test: Antibacterial activity against Fusobacterium necrophorum assessed as susceptible isolates by CLSI agar dilution method in presence of Tazobactam; assay type: functional
Summary of the method: (§1)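 Agar dilution per CLSI guidelines on nonduplicate anaerobic bloodstream isolates collected at NTUH, January to December 2006. Isolates were spotted by Steers replicator onto supplemented Brucella blood agar and incubated anaerobically for 48 h at 35°C. MIC was the lowest drug concentration that inhibited growth. B. fragilis ATCC 25285, B. thetaiotaomicron ATCC 29741 and E. lentum ATCC 43055 were run as QC in each run.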

[2] = system: Clostridium paraputrificum; test: Antibacterial activity against beta-lactamase producing Clostridium paraputrificum assessed as susceptible isolates by CLSI agar dilution method in presence of Tazobactam; assay type: functional
Summary of the method: (§2)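 CLSI agar dilution MICs for anaerobic blood isolates (nonduplicate) collected from bloodstream-infection patients at a Taiwanese tertiary hospital, January–December 2006. Isolates were spotted by Steers replicator onto supplemented Brucella blood agar and incubated anaerobically for 48 h at 35°C. MIC was the lowest drug concentration inhibiting growth. Each run included B. fragilis ATCC 25285, B. thetaiotaomicron ATCC 29741 and E. lentum ATCC 43055 as quality-control strains.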

[3] = system: Peptoniphilus asaccharolyticus; test: Antibacterial activity against beta-lactamase producing Peptoniphilus asaccharolyticus assessed as susceptible isolates by CLSI agar dilution method in presence of Tazobactam; assay type: functional; summary of the method: as §2
Prevotella buccae [4] = test: Antibacterial activity against Prevotella buccae assessed as resistant isolates by CLSI agar dilution method in presence of Tazobactam; assay type: functional, Segatella buccae
Summary of the method: (§3)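 207 nonduplicate anaerobic blood isolates from patients with bloodstream infections at NTUH, collected January–December 2006. MICs were determined by agar dilution following CLSI guidelines. Inocula were applied with a Steers replicator onto supplemented Brucella blood agar and incubated 48 h at 35°C in an anaerobic chamber. MIC was the lowest concentration inhibiting growth. B. fragilis ATCC 25285, B. thetaiotaomicron ATCC 29741 and E. lentum ATCC 43055 served as controls in each run.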

Fusobacterium varium [5] = test: Antibacterial activity against Fusobacterium varium assessed as resistant isolates by CLSI agar dilution method in presence of Tazobactam; assay type: functional; summary of the method: as §3
Fusobacterium varium [6] = test: Antibacterial activity against Fusobacterium varium by CLSI agar dilution method; assay type: functional
Fusobacterium nucleatum [7] = test: Antibacterial activity against Fusobacterium nucleatum assessed as resistant isolates by CLSI agar dilution method; assay type: functional
Finegoldia magna [8] = test: Antibacterial activity against beta-lactamase producing Finegoldia magna assessed as susceptible isolates by CLSI agar dilution method in presence of Tazobactam; assay type: functional; summary of the method: as §2
Prevotella buccae [9] = test: Antibacterial activity against Prevotella buccae assessed as susceptible isolates by CLSI agar dilution method in presence of Tazobactam; assay type: functional, Segatella buccae; summary of the method: as §1
Fusobacterium mortiferum [10] = test: Antibacterial activity against Fusobacterium mortiferum assessed as susceptible isolates by CLSI agar dilution method; assay type: functional
Fusobacterium mortiferum [11] = test: Antibacterial activity against Fusobacterium mortiferum by CLSI agar dilution method in presence of Tazobactam; assay type: functional; summary of the method: as §1
Bacteroides fragilis [12] = test: Antibacterial activity against Bacteroides fragilis by CLSI agar dilution method; assay type: functional
Bacteroides fragilis [13] = test: Antibacterial activity against Bacteroides fragilis assessed as resistant isolates by CLSI agar dilution method; assay type: functional
[14] = system: Prevotella melaninogenica; test: Antibacterial activity against Prevotella melaninogenica assessed as resistant isolates by CLSI agar dilution method; assay type: functional
[15] = system: Bacteroides thetaiotaomicron; test: Antibacterial activity against beta-lactamase producing Bacteroides thetaiotaomicron assessed as susceptible isolates by CLSI agar dilution method; assay type: functional
Veillonella parvula = test: Antibacterial activity against Veillonella parvula by CLSI agar dilution method in presence of Tazobactam; assay type: functional; summary of the method: as §1
Fusobacterium nucleatum [16] = test: Antibacterial activity against Fusobacterium nucleatum assessed as susceptible isolates by CLSI agar dilution method in presence of Tazobactam; assay type: functional; summary of the method: as §1
Bacteroides caccae = test: Antibacterial activity against beta-lactamase producing Bacteroides caccae assessed as resistant isolates by CLSI agar dilution method; assay type: functional
Clostridium perfringens = test: microbe, parasite or virus in culture; assay type: functional
Prevotella intermedia = test: Antibacterial activity against Prevotella intermedia assessed as susceptible isolates by CLSI agar dilution method in presence of Tazobactam; assay type: functional; summary of the method: as §1
[17] = system: Peptoniphilus asaccharolyticus; test: Antibacterial activity against beta-lactamase producing Peptoniphilus asaccharolyticus assessed as resistant isolates by CLSI agar dilution method in presence of Tazobactam; assay type: functional; summary of the method: as §3
[18] = system: Clostridium paraputrificum; test: Antibacterial activity against beta-lactamase producing Clostridium paraputrificum assessed as resistant isolates by CLSI agar dilution method in presence of Tazobactam; assay type: functional; summary of the method: as §3
[19] = system: Bacteroides thetaiotaomicron; test: Antibacterial activity against beta-lactamase producing Bacteroides thetaiotaomicron by CLSI agar dilution method in presence of Tazobactam; assay type: functional; summary of the method: as §1
[20] = system: Clostridium paraputrificum; test: Antibacterial activity against beta-lactamase producing Clostridium paraputrificum assessed as resistant isolates by CLSI agar dilution method; assay type: functional
Parvimonas micra [21] = test: Antibacterial activity against beta-lactamase producing Micromonas micros assessed as susceptible isolates by CLSI agar dilution method; assay type: functional
Phocaeicola vulgatus = test: Antibacterial activity against beta-lactamase producing Bacteroides vulgatus assessed as resistant isolates by CLSI agar dilution method; assay type: functional
[22] = system: Clostridium paraputrificum; test: Antibacterial activity against beta-lactamase producing Clostridium paraputrificum assessed as susceptible isolates by CLSI agar dilution method; assay type: functional
Clostridium tertium [23] = test: Antibacterial activity against beta-lactamase producing Clostridium tertium assessed as resistant isolates by CLSI agar dilution method; assay type: functional
Clostridium tertium [24] = test: Antibacterial activity against beta-lactamase producing Clostridium tertium assessed as resistant isolates by CLSI agar dilution method in presence of clavulanate; assay type: functional; summary of the method: as §3
Fusobacterium mortiferum [25] = test: Antibacterial activity against Fusobacterium mortiferum assessed as resistant isolates by CLSI agar dilution method in presence of clavulanate; assay type: functional; summary of the method: as §3
[26] = system: Fusobacterium necrophorum; test: Antibacterial activity against Fusobacterium necrophorum assessed as resistant isolates by CLSI agar dilution method in presence of clavulanate; assay type: functional; summary of the method: as §3
Parvimonas micra [27] = test: Antibacterial activity against beta-lactamase producing Micromonas micros by CLSI agar dilution method in presence of clavulanate; assay type: functional; summary of the method: as §2
[28] = system: Bacteroides thetaiotaomicron; test: Antibacterial activity against beta-lactamase producing Bacteroides thetaiotaomicron by CLSI agar dilution method in presence of clavulanate; assay type: functional; summary of the method: as §1
[29] = system: Fusobacterium necrophorum; test: Antibacterial activity against Fusobacterium necrophorum assessed as susceptible isolates by CLSI agar dilution method in presence of clavulanate; assay type: functional; summary of the method: as §1
[30] = system: Clostridium paraputrificum; test: Antibacterial activity against beta-lactamase producing Clostridium paraputrificum assessed as susceptible isolates by CLSI agar dilution method in presence of clavulanate; assay type: functional; summary of the method: as §2
Bacteroides fragilis [31] = test: Antibacterial activity against Bacteroides fragilis by CLSI agar dilution method in presence of clavulanate; assay type: functional; summary of the method: as §1
Prevotella buccae [32] = test: Antibacterial activity against Prevotella buccae assessed as resistant isolates by CLSI agar dilution method in presence of clavulanate; assay type: functional, Segatella buccae; summary of the method: as §3
[33] = system: Prevotella melaninogenica; test: Antibacterial activity against Prevotella melaninogenica assessed as susceptible isolates by CLSI agar dilution method in presence of clavulanate; assay type: functional; summary of the method: as §1
Finegoldia magna [34] = test: Antibacterial activity against beta-lactamase producing Finegoldia magna assessed as resistant isolates by CLSI agar dilution method in presence of clavulanate; assay type: functional; summary of the method: as §3
Parvimonas micra [35] = test: Antibacterial activity against beta-lactamase producing Micromonas micros assessed as susceptible isolates by CLSI agar dilution method in presence of clavulanate; assay type: functional; summary of the method: as §2

Compound: CCN1CCN(C(=O)N[C@@H](C(=O)N[C@@H]2C(=O)N3[C@@H]2SC(C)(C)[C@@H]3C(=O)O)c2ccccc2)C(=O)C1=O [PIPERACILLIN]
- Activity [1]: 100%
- Activity [2]: 100%
- Activity [3]: 97%
- Activity (Prevotella buccae [4]): 0%
- Activity (Fusobacterium varium [5]): 0%
- MIC50 (Fusobacterium varium [6]): 2 µg/mL (≈ 3.86 µM)
- MIC90 (Fusobacterium varium [6]): 8 µg/mL (≈ 15.5 µM)
- Activity (Fusobacterium nucleatum [7]): 10%
- Activity (Finegoldia magna [8]): 97%
- Activity (Prevotella buccae [9]): 100%
- Activity (Fusobacterium mortiferum [10]): 90%
- MIC50 (Fusobacterium mortiferum [11]): 0.5 µg/mL
- MIC90 (Fusobacterium mortiferum [11]): 2 µg/mL
- MIC50 (Bacteroides fragilis [12]): 8 µg/mL (≈ 15.5 µM)
- MIC90 (Bacteroides fragilis [12]): > 128 µg/mL
- Activity (Bacteroides fragilis [13]): 35%
- Activity [14]: 22%
- Activity [15]: 63%
- MIC (Veillonella parvula): > 0.03 µg/mL
- Activity (Fusobacterium nucleatum [16]): 100%
- Activity (Bacteroides caccae): 65%
- MIC50 (Clostridium perfringens): 0.5 µg/mL (≈ 0.966 µM)
- MIC90 (Clostridium perfringens): 2 µg/mL (≈ 3.86 µM)
- Activity (Prevotella intermedia): 100%
- Activity [17]: 0%
- Activity [18]: 0%
- MIC50 [19]: 8 µg/mL
- MIC90 [19]: 32 µg/mL
- Activity [20]: 0%
- Activity (Parvimonas micra [21]): 97%
- Activity (Phocaeicola vulgatus): 65%
- Activity [22]: 100%
- Activity (Clostridium tertium [23]): 0%

Compound: CC1(C)S[C@@H]2[C@H](NC(=O)[C@H](N)c3ccc(O)cc3)C(=O)N2[C@H]1C(=O)O [AMOXICILLIN]
- Activity (Clostridium tertium [24]): 4%
- Activity (Fusobacterium mortiferum [25]): 7%
- Activity [26]: 7%
- MIC50 (Parvimonas micra [27]): 0.25 µg/mL
- MIC90 (Parvimonas micra [27]): 2 µg/mL
- MIC [28]: 4 µg/mL
- MIC50 [28]: 4 µg/mL
- MIC90 [28]: 32 µg/mL
- Activity [29]: 89%
- Activity [30]: 96%
- MIC50 (Bacteroides fragilis [31]): 4 µg/mL
- MIC90 (Bacteroides fragilis [31]): 32 µg/mL
- Activity (Prevotella buccae [32]): 6%
- Activity [33]: 81%
- Activity (Finegoldia magna [34]): 3%
- Activity (Parvimonas micra [35]): 94%
